The text below walks through data of ChEMBL document CHEMBL1126171, “Synthesis of 2-(p-chlorobenzyl)-3-aryl-6-methoxybenzofurans as selective ligands for antiestrogen-binding sites. Effects on cell proliferation and cholesterol synthesis” (J Med Chem, 1992).

The IC50 is the concentration that inhibits the measured activity by half. Low readings indicate higher potency, high ones lower potency.

SMILES strings stand for the structures.

Test [1] concerns the target T1, Anti-estrogen binding site (AEBS) (Homo sapiens) (UniProt Q15125+Q9UBM7). The experiment in a line: Relative binding affinity (RBA) against AEBS (Antiestrogen binding site) in rat liver. To be noted: target entry is the homologue from another species. The format is functional, tissue-based.
The target in test [2] is Estrogen receptor (Homo sapiens) (UniProt Q92731+P03372). The experiment in a line: Relative binding affinity(RBA) against Estrogen receptor using MCF-7 cells. To be noted: MCF7. Type of test: cell-based. In outline: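 Competition for ER in MCF7 whole cells suspended in phosphate-buffered saline, 3 × 10^7 cells per duplicate aliquot. Incubated with 5 nM [3H]estradiol with or without 100-fold molar excess of competitor or diethylstilbestrol, then washed and counted as for the AEBS assay. Bound label reported as % of no-competitor control. Mean ± SEM of two experiments.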

Test [3] has as its target T1, Anti-estrogen binding site (AEBS) (Homo sapiens). The experiment in a line: Relative binding affinity (RBA) against AEBS (Antiestrogen binding site) using N1-S1 cells. To be noted: Rattus norvegicus. Type of test: functional, cell-based.
The target is the same in test [4]. Put plainly: Relative binding affinity(RBA) against AEBS (Antiestrogen binding site) in rat liver. The format is functional, tissue-based. To be noted: target entry is the homologue from another species.
Test [5] has the same target. Put plainly: Displacement of [3H]tamoxifen from AEBS of EL4 cells. The format is functional, cell-based. To be noted: Mus musculus. For orientation: Displacement assays read how much labelled ligand stays bound in the presence of the test substance.
The test system of the next test is EL4. The experiment in a line: Inhibition of [3H]thymidine incorporation into EL4 cell proliferation. The format is functional, cell-based. To be noted: Mus musculus, EL4, 48 h. In outline:
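Treated 48 h with compound; DNA synthesis measured by [3H]thymidine incorporation, cells harvested onto filters and counted. Mean ± SEM of two experiments.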
For orientation: Dividing cells build labelled thymidine or BrdU into new DNA.

Test [6] relates to MCF7S. The experiment in a line: (§1) Inhibition of [3H]thymidine incorporation into MCF-7 cells. Type of test: functional, cell-based. To be noted: Homo sapiens. In outline:
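After 24 h, compound (final […], diluted from 1 mM ethanolic stock; solvent controls) and [3H]thymidine (37 kBq/well) added. Incubated 48 h, then trypsinized, harvested and counted. Mean ± SEM of two experiments.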

The target of test [7] is T1, Anti-estrogen binding site (AEBS) (Homo sapiens). The experiment in a line: Relative binding affinity(RBA) against AEBS (Antiestrogen binding site) using N1-S1 cells. To be noted: Rattus norvegicus. Type of test: functional, cell-based.
For test [8] the target is unchanged. The experiment in a line: Relative binding affinity(RBA) against AEBS (Antiestrogen binding site) in N1-S1 cells.
Test [9] shares this target. Put plainly: Effect on cholesterol biosynthesis in EL4 cells, 48 hr incubation with 0.25 mM [3H]acetate. Type of test: functional, cell-based. To be noted: Mus musculus. In outline:
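EL4 cells at 20 × 10^6 cells/mL in lipoprotein-poor RPMI, incubated 48 h with 0.25 mM [3H]acetate ± 10^-7 M compound, in triplicate, two experiments. Stopped with KOH/ethanol, [14C]cholesterol added for recovery, saponified 95 °C 90 min. Nonsaponifiable lipids extracted in petroleum ether. Result as % of total incorporated label found in cholesterol; inhibition versus control; Student's t test.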

The subject of test [10] is MCF7S. The description is as §1. Type of test: functional, cell-based. To be noted: Homo sapiens. In outline:
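MCF7 cells in Hepes-buffered RPMI 1640 with 5% newborn calf serum, seeded 4500 per well. After 24 h, compound (final […], diluted from 1 mM ethanolic stock; solvent controls) and [3H]thymidine (37 kBq/well) added. Incubated 48 h, then trypsinized, harvested and counted. […] Mean ± SEM of two experiments.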
This is another data set of the same source.

Test [11] deals with T1, Anti-estrogen binding site (AEBS) (Homo sapiens). The experiment in a line: Effect on cholesterol biosynthesis in EL4 cells, 5 hr incubation with 0.25 mM [3H]acetate. The format is functional, cell-based. To be noted: Mus musculus. In outline: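 EL4 cells at 20 × 10^6 cells/mL in lipoprotein-poor RPMI given 0.25 mM [3H]acetate for 5 h, without or with compound (10^-6 M or 10^-4 M depending on compound); triplicates in two experiments. KOH/ethanol saponification at 95 °C with [14C]cholesterol recovery standard; petroleum ether extraction. Label in cholesterol as % of total cellular incorporation; % inhibition versus control; Student's t test.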

A short description of test [12]: Percent of cell viability by trypan blue exclusion. The format is functional. In outline: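 Viability of EL4 cells in the [3H]acetate cholesterol-synthesis incubations (20 × 10^6 cells/mL; 5 h or 48 h with compound at 10^-7 to 10^-4 M), estimated by trypan blue exclusion.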
In test [13] the target is T1, Anti-estrogen binding site (AEBS) (Homo sapiens). Put plainly: Relative binding affinity(RBA) against AEBS (Antiestrogen binding site) in MCF-7 cells. To be noted: target entry is the homologue from another species.
For test [14] the target is unchanged. The experiment in a line: Relative binding affinity(RBA) against AEBS (Antiestrogen binding site) in N1-S1 cells. Type of test: functional, cell-based. To be noted: Rattus norvegicus.
Test [15] has the same target. The experiment in a line: Relative binding affinity(RBA) against AEBS (Antiestrogen binding site) using EL-4 cells. Type of test: functional, cell-based. To be noted: Mus musculus.
Test [16] has the same target. Put plainly: Relative binding affinity(RBA) against AEBS (Antiestrogen binding site) in guinea pig uterus. Type of test: functional, tissue-based. To be noted: Cavia porcellus, target entry is the homologue from another species.
The target is the same in test [17]. The experiment in a line: Relative binding affinity(RBA) against AEBS (Antiestrogen binding site) in chicken liver. To be noted: Gallus gallus; target entry is the homologue from another species.

In the case of `CCN(CC)CCOc1ccc(Cc2ccccc2)cc1`, in [1], the relative binding affinity (RBA) is 0.06.

With `COc1ccc2c(c1)OCC(c1ccc(F)cc1)=C2c1ccc(OCCN2CCCCC2)cc1`, the relative binding affinity (RBA) in [2] is < 1; in test [3], 161.

Turning to `CCN(CC)CCOC(=O)C(CC(C)C)(c1ccccc1)c1ccccc1`, the relative binding affinity (RBA) in test [1] turned out to be 5.

As to `C1=C(c2ccccc2)C(c2ccc(OCCN3CCCCC3)cc2)Oc2ccccc21` (stereo not drawn), the relative binding affinity (RBA) in test [4] came out at 225.

With `CC/C(=C(\c1ccccc1)c1ccc(OCCN2CCCC2)cc1)c1ccccc1`, in [4], the relative binding affinity (RBA) was 434.

Consider `Oc1cccc(C(=C2CCCCC2)c2cccc(OCCN3CCCCC3)c2)c1`, for which the relative binding affinity (RBA) in test [4] came to 10.

As for `CN(C)CCOc1cccc(C(=C2CCCCC2)c2cccc(O)c2)c1`, the relative binding affinity (RBA) in test [4] amounted to 17.

Regarding `COc1ccc2c(-c3ccc(OCCN4CCCC4)cc3)c(-c3ccccc3)oc2c1`, the relative binding affinity (RBA) in test [4] came to 23.

`COc1ccc2c(-c3ccc(OCCN(C)C)cc3)c(Cc3ccc(Cl)cc3)oc2c1` gave a relative binding affinity (RBA) in test [5] of 391. Further, the IC50 in the test on EL4 was determined as 950 nM; in the test with MCF7S [6], 5020 nM.

In the case of `COc1ccc2c(c1)OCC(c1ccc(F)cc1)=C2c1ccc(OCCN2CCCC2)cc1`, the relative binding affinity (RBA) in [2] was < 1; in test [3], 176.

With `COc1ccc2c(c1)OCC(c1ccc(F)cc1)=C2c1ccc(OCCN2CCOCC2)cc1`, the results for the relative binding affinity (RBA) in [2] and in [7] were < 1 and 68, respectively.

For `CN(C)CCOc1ccc(C2Oc3ccccc3C=C2c2ccccc2)cc1` (stereo not drawn), the relative binding affinity (RBA) in test [4] was determined as 98.

Take `C=CC(C(=O)OCCN(CC)CC)(c1ccccc1)c1ccccc1`: the relative binding affinity (RBA) in [1] stood at 10.

For `CC/C(=C(\c1ccccc1)c1ccc(OCCN2CCOCC2)cc1)c1ccccc1`, in test [4], the relative binding affinity (RBA) stood at 1170.

With `CC/C(=C(\c1ccccc1)c1ccc(OCCN(CC)CC)cc1)c1ccccc1`, the relative binding affinity (RBA) amounted to 21 in test [1] and 46 in [8].

On to `C1=C(c2ccccc2)C(c2ccc(OCCN3CCCC3)cc2)Oc2ccccc21` (stereo not drawn), for which, in test [4], the relative binding affinity (RBA) turned out to be 134.

For `COc1ccc2c(-c3ccc(OCCN4CCCC4)cc3)c(Cc3ccc(Cl)cc3)oc2c1.Cl`, the Activity is 0.32% [middle of 5 runs] in [9] and 0.12% [middle of 6 runs] in test [11]. The IC50 in the test on MCF7S [10] was 2300 nM; in the test on EL4, 475 nM. Also, the relative binding affinity (RBA) in test [5] turned out to be 268. Also, in test [12], the Cell viability is 91%.

The compound `CC/C(=C(\c1ccccc1)c1ccc(OCCN2CCN(C)CC2)cc1)c1ccccc1` registered a relative binding affinity (RBA) in [4] of 540.

As to `Oc1cccc(C(=C2CCCCC2)c2cccc(OCCN3CCOCC3)c2)c1`, the relative binding affinity (RBA) in test [4] came out at 25.

In the case of `O=C(c1ccc(OCCN2CCCC2)cc1)c1c(-c2ccc(O)cc2)sc2cc(O)ccc12`, the relative binding affinity (RBA) in test [13] is 19; in test [2], 115.

In turn, `COc1ccc2c(c1)OC(C)(C)[C@H](c1ccccc1)[C@H]2c1ccc(OCCN2CCCC2)cc1` yielded a relative binding affinity (RBA) in test [4] of 19.

`CCN(CC)CCOc1ccc(C2=C(c3ccc(F)cc3)COc3cc(OC)ccc32)cc1`: the values for the relative binding affinity (RBA) in test [14] and in [2] were 106 and < 1, respectively.

With `CCCC(C(=O)OCCN(CC)CC)(c1ccccc1)c1ccccc1`, the relative binding affinity (RBA) in test [1] came to 12.

Compound `COc1ccc2c(c1)OC(C)(C)[C@@H](c1ccccc1)[C@H]2c1ccc(OCCN2CCCC2)cc1` had a relative binding affinity (RBA) in [4] of 46.

In the case of `COc1ccc2c(c1)OCC(c1ccc(Cl)cc1)=C2c1ccc(OCCN2CCCC2)cc1`, the relative binding affinity (RBA) in test [15] is 257; in test [2], < 1.

For `COc1ccc2c(-c3ccc(OCCN4CCOCC4)cc3)c(Cc3ccc(Cl)cc3)oc2c1.Cl`, the relative binding affinity (RBA) in test [5] came out at 1830. The IC50 in the test on EL4 was determined as 335 nM; with MCF7S [6] it was 6500 nM. Also, in test [11], the Activity is 0.11% [middle of 6 runs]. Also, the Cell viability in [12] is recorded as 79%.

For `COc1ccc2c(c1)OCC(c1ccc(Br)cc1)=C2c1ccc(OCCN2CCCC2)cc1`, the relative binding affinity (RBA) in test [15] is 169; in test [2], < 1.

Consider `CCN(CC)CCOc1ccc(C(C)(C)C)cc1`, for which, in test [4], the relative binding affinity (RBA) came to 0.08.

Regarding `COc1ccc2c(c1)CCC(c1ccccc1)=C2c1ccc(OCCN2CCCC2)cc1`, the relative binding affinity (RBA) in test [4] was 90; in [16] it was 124; in test [17], 183.

As for `CCN(CC)CCOc1cccc(C(=C2CCCCC2)c2cccc(O)c2)c1`, the relative binding affinity (RBA) in [4] is 6.

`COc1ccc2c(c1)OCC(c1ccccc1)=C2c1ccc(OCCN2CCCC2)cc1`: the relative binding affinity (RBA) is 557 in [15] and < 1 in [2].
